Source: ChEMBL document CHEMBL4834396, “Molecular Recognition and Imaging of Human Telomeric G-Quadruplex DNA in Live Cells: A Systematic Advancement of Thiazole Orange Scaffold To Enhance Binding Specificity and Inhibition of Gene Expression” (J Med Chem, 2021)
Active and inactive are the calls of the source. The calls are words filed in the database; no cut-off is given here.

Assays:
[1] = test system: Quadruplex DNA [UNDEFINED MUTATION]; test: Binding affinity to telomeric Htg24 G-quadruplex DNA G16C mutant (unknown origin) assessed as negative fluorescence signal at 5 uM under pH condition 7.4 by fluorescence titration analysis; type: nucleic-acid assay; conditions: Homo sapiens
How it was run: (§1)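 Ligand 5 μM mixed with wild-type or point-mutant Htg24 in Tris-HCl buffer with 60 mM KCl; signal change calculated as (F mutant − F wild type)/F wild type.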

16HBE14o- = test: Cytotoxicity against human 16HBE14o- cells assessed as cell viability incubated for 48 hrs by MTT assay; type: cell-based; conditions: 36 h, in the assay text read “36 hrs” for “48 hrs”
How it was run: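 Cells were plated and grown 48 h at 37 °C, 5% CO2, in DMEM with 10% FBS. They were then given graded ligand concentrations for 36 h and treated with MTT (5 mg/ml) for 4 h in the dark. Formazan was dissolved in DMSO and absorbance read at 577 nm. IC50 was taken from a sigmoidal dose–response fit; three independent experiments.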

[2] = test system: Quadruplex DNA [UNDEFINED MUTATION]; test: Binding affinity to telomeric Htg24 G-quadruplex DNA G22C mutant (unknown origin) assessed as negative fluorescence signal at 5 uM under pH condition 7.4 by fluorescence titration analysis; type: nucleic-acid assay; conditions: Homo sapiens
How it was run: (§2)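 Ligand held at 5 μM and mixed with each Htg24 point mutant in Tris-HCl buffer containing 60 mM KCl, pH 7.4. Fluorescence was read, and the signal change was computed as (F mutant − F wild type)/F wild type.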

[3] = test system: Quadruplex DNA [UNDEFINED MUTATION]; test: Effect on confirmation of telomeric Htg24 G-quadruplex DNA T12G mutant (unknown origin) assessed as hybrid topology at 5 uM at pH 7.4 by circular dichroism analysis; type: nucleic-acid assay; conditions: Homo sapiens
How it was run: (§3)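 CD spectra recorded on G4-DNA and ligand, each at 5 μM, in 10 mM Tris-HCl, pH 7.4, with 60 mM KCl. Scan range 220–340 nm in a 1 mm quartz cuvette, 1 nm bandwidth and step, 0.5 s/point. Each spectrum is the average of three scans.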

Quadruplex DNA [4] = test: Binding affinity to telomeric Htg24 G-quadruplex DNA (unknown origin) assessed as compound-DNA complex stoichiometry ratio of 1:1 by Job's plot analysis; type: nucleic-acid assay
Quadruplex DNA [5] = test: Binding affinity to telomeric Htg22 G-quadruplex DNA (unknown origin) assessed as fold increase in fluorescence signal at 5 uM under pH condition 7.4 by fluorescence method; type: nucleic-acid assay
How it was run: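 Ligand 5 μM with each nucleic acid at 15 μM in 10 mM Tris-HCl pH 7.4, 60 mM KCl; emission enhancement expressed as F/F0 against ligand without DNA.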

HeLa [6] = test: Downregulation of hTERT mRNA expression in human HeLa cells at 5 to 20 uM by qRT-PCR analysis; type: functional, cell-based; conditions: dose 5-20 µM
How it was run: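 HeLa cells were treated with graded compound concentrations, then incubated 36 h. RNA was extracted with Trizol/chloroform, reverse transcribed and quantified by qRT-PCR. GAPDH served as internal control, with relative expression by the ΔΔCt method; three independent experiments, mean ± SD.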

[7] = test system: Quadruplex DNA [UNDEFINED MUTATION]; test: Binding affinity to telomeric Htg24 G-quadruplex DNA G21T mutant (unknown origin) assessed as strong fluorescence signal at 5 uM under pH condition 7.4 by fluorescence titration analysis; type: nucleic-acid assay; conditions: Homo sapiens; how it was run: as §2
Quadruplex DNA [8] = test: Binding affinity to telomeric Htg24 G-quadruplex DNA (unknown origin) assessed as stroke shift under at 480 to 483 nm at pH 7.4 by spectrophotometric method
HeLa [9] = test: Antiproliferative activity against human HeLa cells assessed as reduction in cell viability […] by MTT assay; type: functional, cell-based
[10] = test system: Quadruplex DNA [UNDEFINED MUTATION]; test: Effect on confirmation of telomeric Htg24 G-quadruplex DNA G22T mutant (unknown origin) assessed as hybrid topology at 5 uM at pH 7.4 by circular dichroism analysis; type: nucleic-acid assay; conditions: Homo sapiens; how it was run: as §3
DNA = test: Binding affinity to ds26 DNA (unknown origin) assessed as equilibrium binding constant at 5 uM at 25 degreeC by […]; type: nucleic-acid assay
How it was run: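 Fluorescence titration: ligand 5 μM in 10 mM Tris-HCl pH 7.4 with 60 mM KCl, nucleic acid added until saturation, 25 °C. Keq from nonlinear fit of F/F0 to an independent-site model.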

[11] = test system: Quadruplex DNA [UNDEFINED MUTATION]; test: Effect on confirmation of telomeric Htg24 G-quadruplex DNA G16A mutant (unknown origin) assessed as parallel topology at 5 uM at pH 7.4 by circular dichroism analysis; type: nucleic-acid assay; conditions: Homo sapiens; how it was run: as §3
[12] = test system: Quadruplex DNA [UNDEFINED MUTATION]; test: Binding affinity to telomeric Htg24 G-quadruplex DNA G16A mutant (unknown origin) assessed as negative fluorescence signal at 5 uM under pH condition 7.4 by fluorescence titration analysis; type: nucleic-acid assay; conditions: Homo sapiens; how it was run: as §1
[13] = test system: Quadruplex DNA [UNDEFINED MUTATION]; test: Binding affinity to telomeric Htg24 G-quadruplex DNA A14G mutant (unknown origin) assessed as negative fluorescence signal at 5 uM under pH condition 7.4 by fluorescence titration analysis; type: nucleic-acid assay; conditions: Homo sapiens; how it was run: as §1
HeLa [14] = test: Effect on telomere length in human HeLa cells assessed as reduction of telomere length incubated for 18 days by qRT-PCR analysis; type: functional, cell-based; conditions: dose 0.5-4 µM, time 18.0 day
How it was run: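 HeLa cells were treated with graded compound concentrations (0–4 μM) for 18 days. Genomic DNA was isolated by proteinase K digestion and phenol/chloroform extraction. Relative telomere length was measured by qPCR against hRPLPO using the ΔΔCt method; three independent experiments.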

[15] = Drug uptake in nucleolus of human U87 cells assessed as imaging of G-quadruplex at 5 uM for 30 mins followed by co-staining with DAPI and measured after 10 mins by confocal laser fluorescence microscopic analysis; type: ADME, subcellular; conditions: u-87mg atcc, 40 min
How it was run: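 Live U87 cells were co-stained with ligand (5 μM, 30 min) and DAPI (1 μM, 10 min). Confocal imaging used excitation at 402 nm for DAPI and 488 or 571 nm for the ligand.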

[16] = test system: Quadruplex DNA [UNDEFINED MUTATION]; test: Binding affinity to telomeric Htg24 G-quadruplex DNA G21A mutant (unknown origin) assessed as strong fluorescence signal at 5 uM under pH condition 7.4 by fluorescence titration analysis; type: nucleic-acid assay; conditions: Homo sapiens; how it was run: as §1
[17] = target: Telomerase reverse transcriptase (Homo sapiens) (UniProt O14746); test: Inhibition of telomerase in human HeLa cells incubated for 36 hrs by TRAP assay; type: cell-based; conditions: dose 1-20 µM
How it was run: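 HeLa cells were treated with ligand for 36 h, and 10^6 cells were lysed in CHAPS buffer on ice for 30 min. Extract protein (10–750 ng/ml) was extended with TS primer in TRAP buffer (pH 8.3) at 30 °C for 30 min, then heat-inactivated at 95 °C. Products were PCR-amplified for 33 cycles, resolved on 10% native PAGE and stained with SYBR Gold.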

[18] = test system: Quadruplex DNA [UNDEFINED MUTATION]; test: Binding affinity to telomeric Htg24 G-quadruplex DNA G3C mutant (unknown origin) assessed as negative fluorescence signal at 5 uM under pH condition 7.4 by fluorescence titration analysis; type: nucleic-acid assay; conditions: Homo sapiens; how it was run: as §2
[19] = test system: Quadruplex DNA [UNDEFINED MUTATION]; test: Effect on confirmation of telomeric Htg24 G-quadruplex DNA G16C mutant (unknown origin) assessed as parallel topology at 5 uM at pH 7.4 by circular dichroism analysis; type: nucleic-acid assay; conditions: Homo sapiens; how it was run: as §3
Quadruplex DNA [20] = test: Binding affinity to wild type telomeric Htg24 G-quadruplex DNA (unknown origin) assessed as antiparallel structure at 5 uM under pH condition 7.4 with 60 mM K+ ion by CD spectra analysis; type: nucleic-acid assay; how it was run: as §3

Sequence of Telomerase reverse transcriptase (Homo sapiens) (O14746 whole entry): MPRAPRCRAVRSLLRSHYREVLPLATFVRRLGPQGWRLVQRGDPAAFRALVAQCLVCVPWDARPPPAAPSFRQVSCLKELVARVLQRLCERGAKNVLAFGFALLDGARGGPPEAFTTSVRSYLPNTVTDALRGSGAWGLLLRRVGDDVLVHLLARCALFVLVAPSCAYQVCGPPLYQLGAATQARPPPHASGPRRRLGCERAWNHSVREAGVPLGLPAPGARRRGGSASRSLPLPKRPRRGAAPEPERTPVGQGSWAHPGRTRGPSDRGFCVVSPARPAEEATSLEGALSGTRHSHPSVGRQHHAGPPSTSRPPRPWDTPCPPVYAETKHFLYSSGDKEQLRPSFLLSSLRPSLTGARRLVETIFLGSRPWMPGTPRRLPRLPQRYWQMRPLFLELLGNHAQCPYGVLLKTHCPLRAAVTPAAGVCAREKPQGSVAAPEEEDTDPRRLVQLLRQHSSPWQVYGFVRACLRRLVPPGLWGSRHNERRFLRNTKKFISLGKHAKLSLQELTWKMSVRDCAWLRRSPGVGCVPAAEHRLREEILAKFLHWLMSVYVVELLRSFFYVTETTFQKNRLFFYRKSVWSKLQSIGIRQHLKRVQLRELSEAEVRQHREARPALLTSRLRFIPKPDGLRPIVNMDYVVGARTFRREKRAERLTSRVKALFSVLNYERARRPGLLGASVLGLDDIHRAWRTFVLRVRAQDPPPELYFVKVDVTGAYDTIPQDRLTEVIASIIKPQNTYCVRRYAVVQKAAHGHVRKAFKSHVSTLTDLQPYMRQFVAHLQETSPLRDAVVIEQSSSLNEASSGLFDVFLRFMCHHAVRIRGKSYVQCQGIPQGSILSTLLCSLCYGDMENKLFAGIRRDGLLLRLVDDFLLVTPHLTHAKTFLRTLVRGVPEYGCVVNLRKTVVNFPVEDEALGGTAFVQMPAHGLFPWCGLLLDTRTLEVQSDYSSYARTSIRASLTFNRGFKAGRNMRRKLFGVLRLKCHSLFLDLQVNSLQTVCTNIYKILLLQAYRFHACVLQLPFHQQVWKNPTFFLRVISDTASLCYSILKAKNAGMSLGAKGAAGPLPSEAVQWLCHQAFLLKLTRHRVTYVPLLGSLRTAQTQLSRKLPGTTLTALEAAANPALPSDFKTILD

For CN(C)c1ccc(/C=C/c2cc(/C=C3\Sc4ccccc4N3CCCN3CCOCC3)c3ccccc3[n+]2C)cc1.[I-], which Activity [1] is on record?
Its Activity is “Active”.

What about the IC50 (16HBE14o-) of the same molecule?
Its IC50 is 52.3 µM.

And the Activity [2]?
Its Activity is “Active”.

And the Activity [3]?
Its Activity is “Active”.

And the Activity (Quadruplex DNA [4])?
Its Activity is “Active”.

And the fold change (FC) (Quadruplex DNA [5])?
The fold change (FC) was 120.

What about the Activity (HeLa [6]) of the same molecule?
Its Activity is “Active”.

What about the Activity [7] of the same molecule?
The Activity was “Active”.

And the Activity (Quadruplex DNA [8])?
Its Activity is 162 nm.

What about the IC50 (HeLa [9]) of the same molecule?
Its IC50 is 16.3 µM.

And the Activity [10]?
Its Activity is “Active”.

What about the Kb (DNA) of the same molecule?
Its Kb is 367000 M⁻¹.

What about the Activity [11] of the same molecule?
The Activity was “Active”.

What about the Activity [12] of the same molecule?
Its Activity is “Active”.

What about the Activity [13] of the same molecule?
Its Activity is “Active”.

And the Activity (HeLa [14])?
Its Activity is “Dose-Dependent Effect”.

And the Drug uptake [15]?
The Drug uptake was “Active”.

And the Activity [16]?
The Activity was “Active”.

And the inhibition [17]?
The inhibition was “Dose-Dependent Effect”.

What about the Activity [18] of the same molecule?
Its Activity is “Active”.

What about the Activity [19] of the same molecule?
The Activity was “Active”.

And the Activity (Quadruplex DNA [20])?
Its Activity is “Active”.
